Results published in PubChem BioAssay AID588627 (Johns Hopkins Ion Channel Center, 2011).
The whole screen tested about 310,000 compounds, of which about 1,400 (0.45%) were called active. The sample holds actives, similar compounds and a random draw of the others, so the mix is not that of the screen.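 How the source made its calls: active means calcium response B-score plate-corrected fluorescence ratio at least 3 library SD, with starting fluorescence B-score inside 5 SD; inactive means the rest.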

Molecular target: Mas-related G-protein coupled receptor member X1 (Homo sapiens) (UniProt Q96LB2)
Experiment: agonists of human MrgX1 receptor, primary screen, HEK293 cells, Fluo-4 calcium flux (AID 588627);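 on B-score: B-score of the peak-minus-trough calcium fluorescence change over baseline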
Conditions: Fluo-4 calcium fluorescence, agonist mode, at 10 µM; active compounds read high
In short: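 Test system: HEK293 cells stably expressing human MrgX1 receptor; Input: fifteen thousand cells per well; Dosing: compound delivered in addition one of three; Schedule: overnight seeding, then 1 h dark dye loading; Technique: Fluo-4 NW calcium fluorescence; Measure: B-scored fluorescence response ratio; Controls: positive and negative controls per plate.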

Mas-related G-protein coupled receptor member X1 (Homo sapiens), sequence (Q96LB2 whole entry, looked up): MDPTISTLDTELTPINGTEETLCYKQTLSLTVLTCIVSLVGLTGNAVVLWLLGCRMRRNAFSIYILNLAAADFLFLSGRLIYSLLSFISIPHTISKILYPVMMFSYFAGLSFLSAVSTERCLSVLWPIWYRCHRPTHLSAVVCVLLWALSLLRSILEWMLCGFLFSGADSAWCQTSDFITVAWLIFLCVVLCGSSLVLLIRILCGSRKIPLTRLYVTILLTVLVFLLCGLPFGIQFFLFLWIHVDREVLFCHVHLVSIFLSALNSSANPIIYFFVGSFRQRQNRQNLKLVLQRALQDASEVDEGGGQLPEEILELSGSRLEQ

B-score, active:
Cc1cccc(N(C)C(=O)CN2C(=O)COc3ccc(S(=O)(=O)N4CCCCCC4)cc32)c1 46.3
O=C1Cc2ccccc2Sc2ccc(Cl)cc21 28.3
CCCc1[nH]nc2c1C(c1ccc(Br)s1)C(C#N)=C(N)O2 (stereo unspecified) 26.9
CNCC(O)c1ccc(O)c(O)c1 (stereo unspecified) 46.8
COc1cc(OC)cc(C(=O)N[C@H](C(=O)OCC(=O)NC(C)c2ccccc2)C(C)C)c1 (stereo partly specified) 36
COC(=O)c1ccc(C2C3=C(Nc4nnnn42)c2ccccc2OC3)cc1 (stereo unspecified) 27.7
Cc1c(C)c2c(OCC(=O)N[C@@H](C(=O)O)c3ccccc3)cc3c(c2oc1=O)CCC(C)(C)O3 43.9
O=C(Nc1ccccc1)c1nnsc1S(=O)(=O)c1ccc(Cl)cc1 33.9
COc1ccc(C(=O)NC(=S)NNC(=O)c2c(-c3ccccc3)noc2C)cc1 123
Cc1cc2oc3ccc(NCCC4CCCN4C)cc3c(=O)c2cc1C (stereo unspecified) 27.5
CCCCOc1ccc(CSC(=N)N)cc1[N+](=O)[O-] 42.7
Nc1c(C(=O)c2cccs2)sc2nsc(SCCN3CCCCC3)c12 53.3
CC(C)=CCc1c(O)c(CC=C(C)C)c2occ(-c3ccc(O)cc3)c(=O)c2c1O 29.8
COc1ccc(C(C[N+](=O)[O-])n2nc(C)cc2C)cc1 (stereo unspecified) 46.1
OCc1ccc(OCCCOc2cccc3cccnc23)cc1 27.9
COc1ccc(OC)c(C(=O)c2ccc(Cl)cc2)c1 29.4
CC(C)CC(=O)NC(=S)NNC(=O)c1cccc([N+](=O)[O-])c1 70.6
CC(Oc1ccc2ccccc2c1)C(=O)NNC(=S)NC(=O)c1ccco1 (stereo unspecified) 69.9
CN(c1ccccc1)c1ccc(/C=c2\s/c(=C(/C#N)C(=O)C(C)(C)C)n(Cc3ccco3)c2=O)cc1 193
O=C(CC(O)(C(F)(F)F)C(F)(F)F)Nc1ccc(Cl)c(Cl)c1 38.4

B-score, inactive:
CCOC(=O)c1cc2cc(C)ccc2[nH]1
COc1ccc(C(=O)NC(=S)NC2CCCCC2)cc1
O=C(COC(=O)c1cccc(Cl)c1)Nc1ccc2[nH]c(=O)[nH]c2c1
Cc1nc(N)nc(SCc2ccc([N+](=O)[O-])cc2)c1N
Cc1ccc(CSCC2Nc3ccc(C(=O)N4CCN(c5ccc(F)cc5)CC4)cc3NC2=O)cc1 (stereo unspecified)
Cc1cc2nc(C(F)(F)F)cc(-c3cccs3)n2n1
Cc1ccc(NS(=O)(=O)c2cc3c(cc2C)NC(=O)CO3)cc1
COc1ccc(OCCCC(=O)OC(C)C(=O)Nc2ccccc2[N+](=O)[O-])cc1 (stereo unspecified)
COc1ccc2c(c1)SC(C)CC2=O (stereo unspecified)
N/C(=N\OC(=O)CCCC(=O)O)c1ncc(C(F)(F)F)cc1Cl
CC(=O)Nc1ccc(NC(=O)CS(=O)(=O)c2cn(CC(=O)N3CCCCC3)c3ccccc23)cc1
Cc1ccc2c(c1)C1CN(C)CCC1N2S(=O)(=O)c1ccc(Oc2ccc([N+](=O)[O-])cc2)cc1 (stereo unspecified)
CC(C)C(=O)Nc1cccc(NC(=S)NC(=O)C(c2ccccc2)c2ccccc2)c1
O=C(Nc1ccc(Cl)cc1)C1c2cccc[n+]2CC(=O)N1Cc1ccc2c(c1)OCO2 (stereo unspecified)
Cc1sc2ncn(CC(=O)NCCN(C)C)c(=O)c2c1S(=O)(=O)N1CCC(C)CC1
Cc1ccc(S(=O)(=O)NC2CCCCCC2)cc1C(N)=O
Cc1cc(C)cc(OCC(=O)NC(C)c2ccccc2)c1 (stereo unspecified)
Cc1ncoc1C(=O)N1CCCC(C(=O)c2ccc3c4c(cccc24)CC3)C1 (stereo unspecified)
Cc1nnsc1C(=O)N/N=C/c1ccccc1Cl
COc1ccc(N(CC(=O)N2CCCCCC2)S(=O)(=O)c2ccccc2)cc1
CC(C)CCN1NC2(CCC(C)CC2)NC1=S (stereo unspecified)
CCOc1ccc(Br)cc1CSC(=N)N
CC(=O)OCC(COC(C)=O)OC(C)=O
Cc1c(CN2CC[C@@H](N3CCN(c4ccccn4)CC3)[C@H](O)C2)[nH]c2ccc(F)cc12
Cc1c(C(=O)Nc2ccccc2)sc2nc3n(c(=O)c12)CCCCC3
Cc1ccc(C(=O)C[n+]2cc(-c3ccccc3)n3c2CCCCC3)cc1
COC(=O)C1=C(C(=O)c2ccc(C)cc2)C(c2ccccc2)n2nnnc2N1 (stereo unspecified)
CCCCN1C(=O)/C(=C/C=C2/C=Cc3ccccc3N2CC)SC1=S
Cc1onc(-c2ccccc2)c1C(=O)Nc1ccccc1C#N
CN1CCN(C(=O)c2ccc(NS(=O)(=O)c3ccccc3)cc2)CC1
CCCCCOc1ccc(CSC2=NCCN2)cc1[N+](=O)[O-]
CN(CCc1ccccn1)C(=O)c1ccc(OC2CCN(CCc3ccccc3)CC2)cc1
S=C1Nc2cc(Cl)ccc2Sc2ccccc21
NC(=O)C1CCN(C(=O)CC2C(=O)NCCN2Cc2cccc(Oc3ccccc3)c2)CC1 (stereo unspecified)
O=C(/C=C/c1cccc([N+](=O)[O-])c1)N1CCN(Cc2ccccc2)CC1
CN(C)/N=C/c1cc(Cl)cc([N+](=O)[O-])c1O
CCc1noc(C)c1C(=O)NNC(=O)c1ccc(F)cc1
Cc1c(C)c2c(OCC(=O)NCCCO)cc3c(c2oc1=O)CCC(C)(C)O3
CN(C)c1ccc(CNC(=O)CN2C(=O)COc3ccc(S(=O)(=O)N4CCCC4)cc32)cc1
O=C(C[n+]1ccc2c(c1)nnn2-c1ccccc1)c1ccc(Cl)cc1
CCCC1OC23CCCCC2C(C#N)(C#N)C1(C#N)C(=N)O3 (stereo unspecified)
CC(C)CN(Cc1c(O)ccc2c(=O)c(-c3ccccc3)coc12)CC(C)C
Cc1cc(C)cc(C(=O)NC(=S)Nc2ccc3[nH]c(=O)[nH]c3c2)c1
COCCCNc1nc2ccccc2nc1NS(=O)(=O)c1ccc(F)cc1
CCNc1nc(NC(C)C)nc(OCCOC(=O)c2ccccc2)n1
COc1ccc(N2CC(C)Cn3c2nc2c3c(=O)n(Cc3ccccc3F)c(=O)n2C)c(OC)c1 (stereo unspecified)
S=c1[nH]nc(NCCc2ccccc2)s1
CC(C)OCCCNC(=O)c1ccc(C2SCC(=O)N2Cc2ccco2)cc1 (stereo unspecified)
O=[N+]([O-])c1ccc(F)cc1Oc1nc(-c2cccnc2)nc2ccccc12
CN1CCN(/N=C/c2ccc(C#N)cc2)CC1
Cc1ccc(-n2cc(CN(C)Cc3nccn3C)c(-c3cccc(C)c3)n2)cc1
COC(=O)c1cc(S(=O)(=O)N2CCC(C(N)=O)CC2)oc1C
O=C(CN1C(=O)NC2(CCCCC2)C1=O)NCCc1c[nH]c2ccccc12
O=C1/C(=C/c2ccc(F)cc2)SC(=S)N1CCCC(=O)N1CCCCC1CCO (stereo unspecified)
CCC(C)(C(=O)NC1CCCC1)N(C(=O)CNC(C)=O)c1ccc(C)cc1 (stereo unspecified)
Cc1ccc(CNC(=O)CCC(=O)N2CC(C)Sc3ccccc32)cc1 (stereo unspecified)
CN(C)Cc1c(C#N)c2ccccc2n1C
C=CCN(C(=O)Nc1ccc2oc(C)nc2c1)c1ccccc1
c1ccc2c(CSCc3nc4ccccc4[nH]3)cccc2c1
Cc1n[nH]c(=O)c2c1nnn2Cc1ccc(F)cc1
CC1CCCN(S(=O)(=O)c2ccc(C(=O)Nc3nnc(-c4ccncc4)o3)cc2)C1 (stereo unspecified)
CN(C)Cc1ccc(F)cc1Sc1cc(Cl)ccc1Cl
Cc1ccc(N=C2SCCCN2C(=O)c2cccc(N3C(=O)CCC3=O)c2)cc1Cl
O=C(Cc1csc(Nc2nc(=S)[nH]c3ccccc23)n1)NCCCN1CCN(c2cccc(Cl)c2)CC1
CCN(CC)c1ccc(C(=O)NNC(=O)CCc2nc3ccccc3c(=O)[nH]2)cc1
CCCCN1C(=O)/C(=C2/C=CC=CN2C)SC1=S
Cc1ccc(OCC(=O)NC(C)c2ccccc2)cc1C (stereo unspecified)
Cc1nn(CC2CC2)c(=O)n1N(C)c1ncc(C(F)(F)F)cc1Cl
COc1ccccc1N1CC(C(=O)Nc2nnc(SCC(=O)NC(C)C)s2)CC1=O (stereo unspecified)
COc1ccc2c(c1)O/C(=C\c1ccccc1O)C2=O
Cc1cc(=O)oc2c3c(cc(OCC(=O)N[C@H](C(=O)O)c4ccccc4)c12)OC(C)(C)CC3
COC1(C2=NCCN2)COc2ccccc2O1 (stereo unspecified)
Cn1c(Cn2nnc3ccccc32)nnc1SCC(=O)c1ccccc1F
CCN(CC)S(=O)(=O)c1ccc(N2CCCC2)c(NS(=O)(=O)c2cccs2)c1
O=C(NNC(=S)NCc1ccco1)C(c1ccccc1)c1ccccc1
CCN(CC(=O)NC(=O)NCc1ccccc1)Cc1nc2ccccc2c(=O)[nH]1
Cc1cc(C(=O)NNC(=S)Nc2ccccc2C)cs1
O=C1CCCc2c1nc(-c1cccc(Cl)c1)n2O
CCCCN(C(=O)CCNC(=O)NC12CC3CC(CC(C3)C1)C2)c1c(N)n(CCCC)c(=O)[nH]c1=O
Cc1onc(-c2c(Cl)cccc2Cl)c1C(=O)NNC(=O)c1c(-c2c(Cl)cccc2Cl)noc1C
COC(=O)N/N=C/c1cn(CCCOc2ccc(C)cc2)c2ccccc12
CC(C)COC(=O)c1ccc(NC(=O)C2C3C=CC(C3)C2C(=O)O)cc1 (stereo unspecified)
OCCN(Cc1ccccc1)Cc1ccc(Cl)cc1
CC(C)(C)SCCNC(=O)c1cccc([N+](=O)[O-])c1
CS(=O)(=O)N1CCc2cc(C(=O)Nc3ccccc3Br)ccc21
COc1ccc(CNc2ccc3c(c2)CCC3)cc1OC
